# Experimental data published in ChEMBL document CHEMBL1137764, “Design, synthesis, antibacterial activity and physicochemical parameters of novel N-4-piperazinyl derivatives of norfloxacin” (Bioorg Med Chem, 2009).
# Legend:
# Klebsiella pneumoniae [1] = assay: Antimicrobial activity against Klebsiella pneumoniae at 64 ug/ml after 24 hrs by agar diffusion technique; assay type: functional; conditions: read-out: DIZ
# How it was run: (§1)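 Strains came from a university microbiology department. Inocula were 10⁶ CFU/mL. Mueller-Hinton agar was seeded with culture, poured 3–4 mm thick, and 10 mm cups were bored. Compounds were dissolved in DMF (10 mg/mL stock), diluted, and the solution was placed in the cups. Plates were incubated at 37 °C overnight. Inhibition zone diameter (mm) was read at 24 h.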
# Pseudomonas aeruginosa [2] = assay: Antimicrobial activity against Pseudomonas aeruginosa after 24 hrs by agar diffusion technique; assay type: functional; conditions: for MIC: Pseudomonas aeruginosa, 24 h
# How it was run: (§2)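 Agar cup diffusion on Mueller-Hinton agar seeded from 10⁶ CFU/mL suspensions, with 10 mm cups in a 3–4 mm layer. Compounds were in DMF (10 mg/mL stock) at several concentrations. Plates were incubated at 37 °C and zones measured after 24 h. MIC was taken as the intercept of the plot of log concentration against inhibition zone diameter.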
# [3] = Octanol-phosphate buffer partition coefficient, log D at pH 7.4 by spectrophotometry; assay type: physicochemical
# How it was run: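 Shake-flask method. A 0.2 mg/mL stock was diluted into pH 7.4 phosphate buffer and mixed with an equal volume of n-octanol, phases mutually presaturated and protected from light. Samples were vortexed 3 min, then shaken 5 h at 25 °C. Both phases were assayed by UV at 270–280 nm. D is the molar concentration ratio, octanol to aqueous.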
# Escherichia coli [4] = assay: Antimicrobial activity against Escherichia coli at 64 ug/ml after 24 hrs by agar diffusion technique; assay type: functional; conditions: read-out: DIZ; how it was run: as §1
# Staphylococcus aureus [5] = assay: Antimicrobial activity against Staphylococcus aureus after 24 hrs by agar diffusion technique; assay type: functional; conditions: for MIC: Staphylococcus aureus, 24 h; how it was run: as §2
# Pseudomonas aeruginosa [6] = assay: Antimicrobial activity against Pseudomonas aeruginosa at 16 ug/ml after 24 hrs by agar diffusion technique; assay type: functional; conditions: read-out: DIZ; how it was run: as §1
# Escherichia coli [7] = assay: Antimicrobial activity against Escherichia coli after 24 hrs by agar diffusion technique; assay type: functional; conditions: for MIC: Escherichia coli, 24 h; how it was run: as §2
# Klebsiella pneumoniae [8] = assay: Antimicrobial activity against Klebsiella pneumoniae after 24 hrs by agar diffusion technique; assay type: functional; conditions: for MIC: Klebsiella pneumoniae, 24 h; how it was run: as §2
# Escherichia coli [9] = assay: Antimicrobial activity against Escherichia coli at 128 ug/ml after 24 hrs by agar diffusion technique; assay type: functional; conditions: read-out: DIZ; how it was run: as §1
# Escherichia coli [10] = assay: Antimicrobial activity against Escherichia coli at 16 ug/ml after 24 hrs by agar diffusion technique; assay type: functional; conditions: read-out: DIZ; how it was run: as §1
# Klebsiella pneumoniae [11] = assay: Antimicrobial activity against Klebsiella pneumoniae at 16 ug/ml after 24 hrs by agar diffusion technique; assay type: functional; conditions: read-out: DIZ; how it was run: as §1
# Escherichia coli [12] = assay: Antimicrobial activity against Escherichia coli at 4 ug/ml after 24 hrs by agar diffusion technique; assay type: functional; conditions: read-out: DIZ; how it was run: as §1
# Klebsiella pneumoniae [13] = assay: Antimicrobial activity against Klebsiella pneumoniae at 512 ug/ml after 24 hrs by agar diffusion technique; assay type: functional; conditions: read-out: DIZ; how it was run: as §1
# Klebsiella pneumoniae [14] = assay: Antimicrobial activity against Klebsiella pneumoniae at 4 ug/ml after 24 hrs by agar diffusion technique; assay type: functional; conditions: read-out: DIZ; how it was run: as §1
# Pseudomonas aeruginosa [15] = assay: Antimicrobial activity against Pseudomonas aeruginosa at 64 ug/ml after 24 hrs by agar diffusion technique; assay type: functional; conditions: read-out: DIZ; how it was run: as §1
# Pseudomonas aeruginosa [16] = assay: Antimicrobial activity against Pseudomonas aeruginosa at 128 ug/ml after 24 hrs by agar diffusion technique; assay type: functional; conditions: read-out: DIZ; how it was run: as §1
# Escherichia coli [17] = assay: Antimicrobial activity against Escherichia coli at 512 ug/ml after 24 hrs by agar diffusion technique; assay type: functional; conditions: read-out: DIZ; how it was run: as §1
# Pseudomonas aeruginosa [18] = assay: Antimicrobial activity against Pseudomonas aeruginosa at 512 ug/ml after 24 hrs by agar diffusion technique; assay type: functional; conditions: read-out: DIZ; how it was run: as §1
# Pseudomonas aeruginosa [19] = assay: Antimicrobial activity against Pseudomonas aeruginosa at 4 ug/ml after 24 hrs by agar diffusion technique; assay type: functional; conditions: read-out: DIZ; how it was run: as §1
# Klebsiella pneumoniae [20] = assay: Antimicrobial activity against Klebsiella pneumoniae at 128 ug/ml after 24 hrs by agar diffusion technique; assay type: functional; conditions: read-out: DIZ; how it was run: as §1
# Staphylococcus aureus [21] = assay: Antimicrobial activity against Staphylococcus aureus at 512 ug/ml after 24 hrs by agar diffusion technique; assay type: functional; conditions: read-out: DIZ; how it was run: as §1
# Staphylococcus aureus [22] = assay: Antimicrobial activity against Staphylococcus aureus at 16 ug/ml after 24 hrs by agar diffusion technique; assay type: functional; conditions: read-out: DIZ; how it was run: as §1
# Staphylococcus aureus [23] = assay: Antimicrobial activity against Staphylococcus aureus at 128 ug/ml after 24 hrs by agar diffusion technique; assay type: functional; conditions: read-out: DIZ; how it was run: as §1
# Staphylococcus aureus [24] = assay: Antimicrobial activity against Staphylococcus aureus at 64 ug/ml after 24 hrs by agar diffusion technique; assay type: functional; conditions: read-out: DIZ; how it was run: as §1
# Staphylococcus aureus [25] = assay: Antimicrobial activity against Staphylococcus aureus at 4 ug/ml after 24 hrs by agar diffusion technique; assay type: functional; conditions: read-out: DIZ; how it was run: as §1
MIC (Pseudomonas aeruginosa [2]) [µg/mL],MIC (Staphylococcus aureus [5]) [µg/mL],MIC (Escherichia coli [7]) [µg/mL],MIC (Klebsiella pneumoniae [8]) [µg/mL],SMILES,zone of inhibition at 64 µg/mL (Klebsiella pneumoniae [1]) [mm],logMIC (Pseudomonas aeruginosa [2]),zone of inhibition at 64 µg/mL (Escherichia coli [4]) [mm],logMIC (Staphylococcus aureus [5]),zone of inhibition at 16 µg/mL (Pseudomonas aeruginosa [6]) [mm],logMIC (Escherichia coli [7]),logMIC (Klebsiella pneumoniae [8]),zone of inhibition at 128 µg/mL (Escherichia coli [9]) [mm],zone of inhibition at 16 µg/mL (Escherichia coli [10]) [mm],zone of inhibition at 16 µg/mL (Klebsiella pneumoniae [11]) [mm],zone of inhibition at 4 µg/mL (Escherichia coli [12]) [mm],zone of inhibition at 512 µg/mL (Klebsiella pneumoniae [13]) [mm],zone of inhibition at 4 µg/mL (Klebsiella pneumoniae [14]) [mm],zone of inhibition at 64 µg/mL (Pseudomonas aeruginosa [15]) [mm],zone of inhibition at 128 µg/mL (Pseudomonas aeruginosa [16]) [mm],zone of inhibition at 512 µg/mL (Escherichia coli [17]) [mm],further results
> 512,64,> 512,> 512,CCn1cc(C(=O)O)c(=O)c2cc(F)c(N3CCN(c4nnc(-c5ccccc5)c(-c5ccccc5)n4)CC3)cc21,0,2.71,0,1.81,0,2.71,2.71,0,0,0,0,0,0,0,0,0,logD [3]: -0.072; zone of inhibition at 512 µg/mL (Pseudomonas aeruginosa [18]): 0 mm; zone of inhibition at 4 µg/mL (Pseudomonas aeruginosa [19]): 0 mm; zone of inhibition at 128 µg/mL (Klebsiella pneumoniae [20]): 0 mm
> 512,11,64,13,CCn1cc(C(=O)O)c(=O)c2cc(F)c(N3CCN(C4CCCC4)CC3)cc21,2,2.71,0,1.04,0,1.81,1.11,3,0,0,0,8,0,0,0,8,zone of inhibition at 512 µg/mL (Staphylococcus aureus [21]): 15 mm; zone of inhibition at 16 µg/mL (Staphylococcus aureus [22]): 0 mm; zone of inhibition at 128 µg/mL (Staphylococcus aureus [23]): 7 mm; zone of inhibition at 512 µg/mL (Pseudomonas aeruginosa [18]): 0 mm; zone of inhibition at 4 µg/mL (Pseudomonas aeruginosa [19]): 0 mm; zone of inhibition at 128 µg/mL (Klebsiella pneumoniae [20]): 3 mm; zone of inhibition at 64 µg/mL (Staphylococcus aureus [24]): 4 mm; zone of inhibition at 4 µg/mL (Staphylococcus aureus [25]): 0 mm
128,128,4,14,CCn1cc(C(=O)O)c(=O)c2cc(F)c(N3CCN(Cn4cnc5ccccc54)CC3)cc21,3,2.11,6,2.11,0,0.6,1.15,7,3,0,0,20,0,0,0,10,logD [3]: -0.043; zone of inhibition at 512 µg/mL (Staphylococcus aureus [21]): 3 mm; zone of inhibition at 16 µg/mL (Staphylococcus aureus [22]): 0 mm; zone of inhibition at 128 µg/mL (Staphylococcus aureus [23]): 0 mm; zone of inhibition at 512 µg/mL (Pseudomonas aeruginosa [18]): 15 mm; zone of inhibition at 4 µg/mL (Pseudomonas aeruginosa [19]): 0 mm; zone of inhibition at 128 µg/mL (Klebsiella pneumoniae [20]): 8 mm; zone of inhibition at 64 µg/mL (Staphylococcus aureus [24]): 0 mm; zone of inhibition at 4 µg/mL (Staphylococcus aureus [25]): 0 mm
128,128,128,64,CCn1cc(C(=O)O)c(=O)c2cc(F)c(N3CCN(CN4C(=O)c5cccc6cccc(c56)C4=O)CC3)cc21,0,2.11,0,2.11,0,2.11,1.81,0,0,0,0,9,0,0,0,13,logD [3]: -0.9; zone of inhibition at 512 µg/mL (Staphylococcus aureus [21]): 15 mm; zone of inhibition at 16 µg/mL (Staphylococcus aureus [22]): 0 mm; zone of inhibition at 128 µg/mL (Staphylococcus aureus [23]): 0 mm; zone of inhibition at 512 µg/mL (Pseudomonas aeruginosa [18]): 10 mm; zone of inhibition at 4 µg/mL (Pseudomonas aeruginosa [19]): 0 mm; zone of inhibition at 128 µg/mL (Klebsiella pneumoniae [20]): 8 mm; zone of inhibition at 64 µg/mL (Staphylococcus aureus [24]): 0 mm; zone of inhibition at 4 µg/mL (Staphylococcus aureus [25]): 0 mm
